Hits are enriched below; roughly 1.7% of the tested compounds scored in any of these assays.
DSG3 Ab inh: inhibitors of pemphigus antibody binding to human desmoglein-3; binding (percent of control), % at 10 µM; hit rate 0.48% among 310,000; P32926; DSG3-coupled beads, scFv-anti-DSG3-GFP binding, flow cytometry; hits give low values;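 active = binding more than 3 SD below its plate's average and above zero; inconclusive = below that plate limit but binding exactly zero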;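 also: hits lower antibody fragment binding to DSG3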
Target sequence (P32926 whole entry, looked up, the tested form may be a part): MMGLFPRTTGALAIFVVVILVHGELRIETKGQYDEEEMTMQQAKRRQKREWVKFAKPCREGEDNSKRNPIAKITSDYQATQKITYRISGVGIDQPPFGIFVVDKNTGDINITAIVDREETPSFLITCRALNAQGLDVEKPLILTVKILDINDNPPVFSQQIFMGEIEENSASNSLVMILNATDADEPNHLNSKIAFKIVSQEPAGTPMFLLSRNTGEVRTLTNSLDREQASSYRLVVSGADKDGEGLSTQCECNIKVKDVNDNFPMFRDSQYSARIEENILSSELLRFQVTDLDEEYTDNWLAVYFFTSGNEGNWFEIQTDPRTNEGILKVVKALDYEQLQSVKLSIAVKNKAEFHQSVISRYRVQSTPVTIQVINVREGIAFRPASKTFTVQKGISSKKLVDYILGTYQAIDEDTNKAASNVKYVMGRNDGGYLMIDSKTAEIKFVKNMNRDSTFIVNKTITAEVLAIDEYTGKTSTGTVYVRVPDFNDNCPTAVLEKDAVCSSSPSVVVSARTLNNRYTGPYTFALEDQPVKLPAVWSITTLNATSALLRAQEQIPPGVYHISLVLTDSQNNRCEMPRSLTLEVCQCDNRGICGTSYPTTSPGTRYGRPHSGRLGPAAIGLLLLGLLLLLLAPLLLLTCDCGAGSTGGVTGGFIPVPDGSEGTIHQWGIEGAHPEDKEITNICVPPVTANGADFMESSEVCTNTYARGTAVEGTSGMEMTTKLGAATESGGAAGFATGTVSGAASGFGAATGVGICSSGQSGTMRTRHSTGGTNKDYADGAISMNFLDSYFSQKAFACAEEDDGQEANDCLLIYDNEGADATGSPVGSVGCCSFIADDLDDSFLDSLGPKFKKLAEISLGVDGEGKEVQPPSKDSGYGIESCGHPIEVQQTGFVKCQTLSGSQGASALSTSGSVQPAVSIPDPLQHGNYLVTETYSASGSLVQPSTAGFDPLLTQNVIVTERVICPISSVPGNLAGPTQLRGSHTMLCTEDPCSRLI
T cell HTS: modulates CD8 T cell binding to vesicles | 2C CD8+ T cell-vesicle binding, flow cytometry; hits give low values | hit rate 0.068% among 330,000 | response (vesicle binding), % at 7 µM;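 active = response, share of CD8 T cells binding vesicles, and their 90th percentile fluorescence all below set limits, cut at about 80% in these data, passing the limit was not always enough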;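 also: values below 100% mean blocked vesicle binding to the CD8+ T cells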
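Read-out – percent CD8+ FL2 mean versus row control · System – murine 2C transgenic CD8+ T lymphocytes · Times – 1.5 h cell–vesicle binding at 37 °C, then 20 min icy labelling · Control set – naked vesicles low, QL9 vesicles with vehicle high · Detection – cytometric PE anti-B7-1 and Alexa647 anti-CD8 signals after 1% paraformaldehyde fixation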
Myeloid diff 2: promotes myeloid progenitor differentiation | hit rate 1% among 360,000 | calls only at 10 µM | ER-HoxA9 myeloid progenitors, lysozyme-GFP differentiation, flow cytometry;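 active = normalized GFP-positive differentiation at or above the plate's own cutoff, the solvent-only control mean plus 3 SD; inconclusive = no clear call, values can overlap the other calls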;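 also: cells exposed to compound for four days before flow analysis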
Vif imaging: blocks HIV Vif function. HEK293T cells, Vif self-association by quenched fluorescence, imaging, 24 h. inhibition, % at 7.49 µM. hit rate 0.35% among 340,000. AID 602346; in the data active = inhibition above about 50%, passing the limit was not always enough; inconclusive = no clear call, values can overlap the other calls; inactive = below about 31%
Myeloid diff: myeloid differentiation induction; ER-HoxA9 myeloid progenitors, GFP/Mac1 double-positive flow; hit rate 2% among 2,300; calls only; shares compounds with Myeloid diff 2;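 active = share of green or green-and-red cells above 9 and 9% in run 1 or 4 and 3% in run 2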
GFP autofluor: compound fluorescence in myeloid differentiation counter-screen; shares compounds with Myeloid diff 2; ER-HoxA9 myeloid progenitors, no estrogen, GFP autofluorescence flow cytometry; vehicle wells 0%, positive control 100%; fluorescence response, % (no concentration beside the values); hit rate 7.4% among 2,300;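 active = over 5% cells positive for green fluorescent reporter, or over 2% positive for both it and APC stain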;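 also: range taken on the double positive population between DMSO and positive control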
Numbers without * were called inactive; i = inactive; ? = inconclusive; · = no result given; + = active, no number.

SMILES	DSG3 Ab inh	T cell HTS	Myeloid diff 2	Vif imaging	Myeloid diff	GFP autofluor
Cc1c(C(=O)NCc2ccccc2C(F)(F)F)sc(=O)n1Cc1ccc(S(=O)(=O)N(C)C)cc1	·	·	i	12.8	·	·
COc1cccc(C(=O)NCC(=O)N/N=C/c2cccc(OC(=O)c3ccc([N+](=O)[O-])cc3)c2)c1	91.3	334.4	i	-0.7	·	·
O=C(NCc1ccccn1)c1ccc(NS(=O)(=O)c2cccc(Cl)c2)cc1	118.5	328.1	i	-8.0	·	·
Cc1cc(S(=O)(=O)N(Cc2ccccc2F)C2CC2)ccc1-n1cnnn1	104.6	277.7	i	-9.7	i	0.3
Cc1ccccc1C(=O)NCCCCc1ccccc1	101.0	98.1	i	-2.6	·	·
CCCCOCCCNC(=O)N[C@H](C(=O)OC)C(C)C	102.0	347.3	+	3.9	i	0.0
Cc1noc(/C=C/c2ccco2)c1S(=O)(=O)N1CCC(C(=O)N(C)Cc2ccccc2)CC1	97.2	i	i	2.5	·	·
COC(=O)C[C@@H]1C=C[C@@H](NC(=O)c2ccccc2F)[C@@H](CO)O1	·	·	i	·	i	0.0
COc1ccc(C2SCC(=O)N2c2c(C)n(C)n(-c3ccccc3)c2=O)cc1OC (configuration not stated)	·	332.1	+	4.9	i	0.3
ClCCn1cnc2c(SCc3ccccc3Cl)ncnc21	98.2	·	i	3.0	i	3.9
CC12CS(=O)(=O)CC1SC(=S)N2c1ccccn1 (configuration not stated)	122.2	424.3	+	-5.0	i	0.0
COc1ccc(NC(=O)CCN2CC(C)OC(C)C2)c(OC)c1 (configuration not stated)	·	502.7	+	8.9	i	0.0
COc1ccccc1/C(C)=N/Oc1cc(N)cc([N+](=O)[O-])c1	·	568.8	i	-2.8	·	·
O=C(C(=O)N1CCN(c2ccncc2)CC1)c1cccc(Br)c1	·	·	i	·	·	·
CCCn1c(SCC(=O)Nc2ccccc2Cl)nc(O)cc1=O	102.8	·	i	-2.3	i	0.0
NC(=O)c1ccc(-n2nnnc2Oc2ccccc2)cc1	97.2	402.4	i	-6.3	·	·
CC[C@@]1(C(=O)OC)N[C@H](CN(C)C(=O)C2CCCCC2)[C@@H]2C(=O)N(C)C(=O)[C@@H]21	98.5	164.0	i	-2.3	i	0.0
O=C(/C=C/c1ccco1)N1CCc2ccccc21	102.1	223.3	i	-8.8	·	·
CC1(C)N=C(N)NC(Nc2ccc(Br)cc2)=N1	108.1	409.9	+	-3.3	i	0.7
COc1ccc(CNC(=O)Cn2c(=O)oc3ccccc32)cc1OC	105.3	257.3	i	-3.6	i	0.8
Cc1cc(C(=O)NC2CCCc3c2cnn3-c2cccc(C)c2C)no1 (configuration not stated)	101.4	491.5	+	-19.2	i	3.8
CC1Cc2cc(S(=O)(=O)N3CCCC(C(=O)N4CCCCC4)C3)ccc2N1C(=O)C1CC1 (configuration not stated)	106.6	444.4	i	6.1	·	·
COCCNC(=O)c1[nH]c(C(F)(F)F)nc1-c1ccccc1	·	·	i	-3.7	·	·
Cc1ccccc1OCC(=O)NNC(=O)c1ccoc1C	95.7	310.6	i	3.9	·	·
Nc1nc2ccccc2cc1C(=O)NCCCCc1ccccc1	·	·	i	·	i	0.0
SMILES	DSG3 Ab inh	T cell HTS	Myeloid diff 2	Vif imaging	Myeloid diff	GFP autofluor
CCc1nc2ccc(C(=O)NCCCN3CCCC3=O)cn2c1N(C)C(=O)COc1ccccc1	·	·	i	5.4	·	·
O=C(Cc1ccccc1)N/N=C/c1cc(Br)c(Br)o1	106.0	360.2	i	4.6	i	0.6
CC(C)c1nnc(NC(=O)Cn2nc(-c3ccc4c(c3)OCCO4)ccc2=O)s1	97.6	192.7	+	-5.3	i	0.0
Cn1c(N)c(C(=O)COC(=O)c2ccccc2C(=O)c2ccc(Cl)cc2)c(=O)n(C)c1=O	90.0	372.7	i	-14.4	i	0.7
Cc1ccc(/C=N/c2sc(Cc3ccccc3)c(C)c2C(N)=O)o1	109.8	0.0	i	-5.2	i	0.0
Cc1cc(SCC(=O)OC/C(O)=C(\C#N)c2nc3ccccc3[nH]2)c(C)cc1Br	104.6	349.6	i	-4.2	·	·
COc1ccc(Cl)cc1C(=O)NNC(=O)C1CCCO1 (configuration not stated)	105.5	·	i	-0.3	·	·
Cc1ccc(C(=O)N2[C@@H]3CN(C)C(=O)[C@@]2(Cc2ccccc2)[C@H]2C(=O)N(C)C(=O)[C@@H]32)cc1	98.5	·	i	-5.2	·	·
CCCCNC(=O)C1(C)CCN1C(=O)c1cc2ccccc2s1 (configuration not stated)	·	·	i	-9.0	·	·
Cc1ccc(/C=C/C(=O)N2CCc3ccccc32)o1	115.7	188.0	i	1.0	i	0.0
Cc1ccc(C(=O)Nc2cccc(C(=O)N/N=C/c3ccc(O)cc3)c2)cc1	112.5	223.5	+	-8.7	i	0.8
CCN(CC)C(=O)CN1C(=O)C(=O)c2ccccc21	64.7	354.8	i	1.1	i	0.6
CC/C(C)=N/Nc1ccc(S(=O)(=O)N2CCCC2)cc1[N+](=O)[O-]	96.4	162.5	+	2.9	i	0.4
CCOC(=O)/C=C1\SCC(=O)N1CC(=O)NC1CCCCC1	109.5	223.6	+	-4.1	i	0.3
CCC[C@H]1CC(=O)C=C(c2ccc(OC)cc2)ON1C(=O)OC(C)(C)C	98.4	·	i	2.0	i	0.0
CCOc1ccc(NS(=O)(=O)c2ccc(NC(=S)NC(=O)CC(C)C)cc2)cc1	108.5	307.4	i	-2.8	i	1.6
CSCC[C@H](NC(=O)Nc1cccc(C(F)(F)F)c1)C(=O)O	97.0	357.5	i	3.3	·	·
C(=C\c1ccccc1)/CN1CCN(C(c2cccc3ccccc23)c2nnnn2C2CCCC2)CC1 (configuration not stated)	·	·	i	-1.1	·	·
Cc1ccc(O)c(NC(=O)c2cc(-c3ccccc3)on2)c1	110.2	153.3	+	0.2	i	0.0
COc1ccc(C=C2CS(=O)(=O)CC(=Cc3ccc(OC)cc3)C2=O)cc1	100.1	·	i	111.6*	·	·
O=C(Nc1ccc2c(c1)OCO2)c1ccc(Br)c(S(=O)(=O)N2CCCC2)c1	98.4	267.3	+	-13.8	i	0.0
CC(C)(C)c1ccc(S(=O)(=O)NCCOCC(F)(F)C(F)F)cc1	106.7	349.9	+	·	i	0.0
CCCC[n+]1ccn(C2=C([O-])c3ccccc3C(=O)/C2=N\S(=O)(=O)c2ccc(Br)cc2)c1	105.7	248.0	i	0.4	i	0.5
O=C(CCC(=O)N(CC(=O)NC1CCCCC1)c1ccc2c(c1)OCO2)Nc1ccccn1	115.2	159.1	i	6.7	i	0.0
COc1ccccc1CC1(C)NC(=O)N(CC(=O)N2CC(C)OC(C)C2)C1=O (configuration not stated)	92.7	226.5	i	·	i	0.3

Assay outcomes (PubChem)
